Measurements published in ChEMBL document CHEMBL1817660, “Synthesis of various 3-nitropropionamides as Mycobacterium tuberculosis isocitrate lyase inhibitor” (Bioorg Med Chem Lett, 2011).
Converted amounts (≈) assume the structure as drawn.

Legend:
[1] = test system: Mycolicibacterium smegmatis; assay: Antimycobacterial activity against active log phase Mycobacterium smegmatis ATCC 14468 by agar dilution method; type: functional
Summary of the method: (§1)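 Log-phase cultures (M. tuberculosis H37Rv at OD 600; M. smegmatis ATCC 14468) tested by agar dilution following NCCLS-type MIC procedure, in duplicate. MIC taken as lowest concentration giving complete inhibition of bacterial growth.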

[2] = test system: Mycolicibacterium smegmatis; assay: Antimycobacterial activity against 6-weeks nutrient starved phase cultures of Mycobacterium smegmatis ATCC 14468 treated for 7 days measured after 4 weeks by agar dilution method; type: functional
[3] = test system: Mycobacterium tuberculosis; assay: Antimycobacterial activity against 6-weeks nutrient starved phase cultures of Mycobacterium tuberculosis H37Rv treated for 7 days measured after 4 weeks by agar dilution method; type: functional
[4] = test system: Mycobacterium tuberculosis; assay: Antimycobacterial activity against active log phase Mycobacterium tuberculosis H37Rv by agar dilution method; type: functional; summary of the method: as §1
[5] = target: T1, Isocitrate lyase (Mycobacterium tuberculosis, UniProt P9WKK7); assay: Inhibition of Mycobacterium tuberculosis isocitrate lyase
T1 sequence (P9WKK7 whole entry): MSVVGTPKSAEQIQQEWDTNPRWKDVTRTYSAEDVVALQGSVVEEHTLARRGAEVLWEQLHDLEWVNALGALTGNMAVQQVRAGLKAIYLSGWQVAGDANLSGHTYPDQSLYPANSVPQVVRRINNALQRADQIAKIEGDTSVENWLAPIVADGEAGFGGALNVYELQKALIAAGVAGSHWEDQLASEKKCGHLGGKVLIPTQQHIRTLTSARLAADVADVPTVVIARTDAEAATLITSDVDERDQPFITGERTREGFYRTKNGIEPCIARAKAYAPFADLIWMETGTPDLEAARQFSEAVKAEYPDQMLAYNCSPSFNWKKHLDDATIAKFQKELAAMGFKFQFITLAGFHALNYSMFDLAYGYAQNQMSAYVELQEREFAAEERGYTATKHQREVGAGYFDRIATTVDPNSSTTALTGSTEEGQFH

[6] = Cytotoxicity against African green monkey Vero cells after 72 hrs by MTT assay; type: cell-based; conditions: chlorocebus sabaeus
Summary of the method: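 Vero cells exposed to a single concentration of 62.5 µg/mL for 72 h; viability read by cellular conversion of MTT to formazan (non-radioactive cell proliferation assay).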

[7] = test system: Mycobacterium tuberculosis; assay: Ratio of isoniazid MIC to compound MIC for active log phase Mycobacterium tuberculosis H37Rv by agar dilution method; type: functional
Summary of the method: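 MIC by agar dilution, following NCCLS-type guidance, against log-phase M. tuberculosis H37Rv (OD 600), run in duplicate. MIC is the lowest concentration that gives complete inhibition of bacterial growth. The line's ratio is isoniazid MIC divided by compound MIC.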

[8] = Selectivity index, ratio of CC50 for African green monkey Vero cells to MIC for 6-weeks nutrient starved phase cultures of Mycobacterium tuberculosis H37Rv; type: functional
[9] = test system: Mycobacterium tuberculosis; assay: Ratio of MIC for 6-weeks nutrient starved phase cultures of Mycobacterium tuberculosis H37Rv to MIC for active log phase Mycobacterium tuberculosis H37Rv; type: functional

| Structure (SMILES) | MIC [1] [µM] | MIC [2] [µM] | MIC [3] [µM] | MIC [4] [µM] | IC50 [5] [µM] | CC50 at 72 h [6] [µM] | Ratio [7] | Selectivity Index [8] | Ratio [9] |
| --- | --- | --- | --- | --- | --- | --- | --- | --- | --- |
| O=C(CC[N+](=O)[O-])Nc1ccccc1 | 129 (≈ 25 µg/mL) | > 257 | 64.4 (≈ 12.5 µg/mL) | 257 (≈ 50 µg/mL) |  |  |  |  |  |
| Cc1ccc(NC(=O)CC[N+](=O)[O-])cc1 | 120 (≈ 25 µg/mL) | > 240 | 60 (≈ 12.5 µg/mL) | 240 (≈ 50 µg/mL) |  |  |  |  |  |
| COc1ccc(NC(=O)CC[N+](=O)[O-])cc1 | 112 (≈ 25 µg/mL) | > 223 | 55.8 (≈ 12.5 µg/mL) | 223 (≈ 50 µg/mL) |  |  |  |  |  |
| O=C(CC[N+](=O)[O-])Nc1ccc(Cl)cc1 | 54.7 (≈ 12.5 µg/mL) | 13.7 (≈ 3.13 µg/mL) | 27.3 (≈ 6.25 µg/mL) | 109 (≈ 25 µg/mL) | 21.3 |  |  |  |  |
| O=C(CC[N+](=O)[O-])Nc1ccc(Br)cc1 | 91.5 (≈ 25 µg/mL) | 91.5 (≈ 25 µg/mL) | 45.8 (≈ 12.5 µg/mL) | 183 (≈ 50 µg/mL) | 32.5 |  |  |  |  |
| O=C(CC[N+](=O)[O-])Nc1ccc(F)cc1 | 118 (≈ 25 µg/mL) | 236 (≈ 50 µg/mL) | 58.9 (≈ 12.5 µg/mL) | 118 (≈ 25 µg/mL) |  |  |  |  |  |
| Cc1ccc(NC(=O)CC[N+](=O)[O-])c(C)c1 | 225 (≈ 50 µg/mL) | > 225 | 75 (≈ 16.7 µg/mL) | 225 (≈ 50 µg/mL) |  |  |  |  |  |
| Cc1cc(NC(=O)CC[N+](=O)[O-])ccc1Br | 87.1 (≈ 25 µg/mL) | 43.5 (≈ 12.5 µg/mL) | 43.5 (≈ 12.5 µg/mL) | 43.5 (≈ 12.5 µg/mL) | 36.8 |  |  |  |  |
| Cc1ccnc(NC(=O)CC[N+](=O)[O-])c1 | > 239 | 239 (≈ 50 µg/mL) | 59.8 (≈ 12.5 µg/mL) | 239 (≈ 50 µg/mL) |  |  |  |  |  |
| O=C(CC[N+](=O)[O-])Nc1ccc(Cl)cn1 | 218 (≈ 50 µg/mL) | 109 (≈ 25 µg/mL) | 54.4 (≈ 12.5 µg/mL) | 109 (≈ 25 µg/mL) |  |  |  |  |  |
| CCN(CC)C(=O)CC[N+](=O)[O-] | 287 (≈ 50 µg/mL) | > 287 | > 287 | > 287 |  |  |  |  |  |
| CCCN(CCC)C(=O)CC[N+](=O)[O-] | > 247 | > 247 | > 247 | > 247 |  |  |  |  |  |
| O=C(CC[N+](=O)[O-])N(Cc1ccccc1)Cc1ccccc1 | 168 (≈ 50 µg/mL) | > 168 | > 168 | > 168 |  |  |  |  |  |
| CCN1CCN(C(=O)CC[N+](=O)[O-])CC1 | 58.1 (≈ 12.5 µg/mL) | 116 (≈ 25 µg/mL) | 29 (≈ 6.25 µg/mL) | 58.1 (≈ 12.5 µg/mL) | 12.6 |  |  |  |  |
| O=C(CC[N+](=O)[O-])N1CCN(c2ccccc2)CC1 | 190 (≈ 50 µg/mL) | > 190 | 47.5 (≈ 12.5 µg/mL) | 190 (≈ 50 µg/mL) | 41.2 |  |  |  |  |
| O=C(CC[N+](=O)[O-])N1CCN(c2cccc(C(F)(F)F)c2)CC1 | 75.5 (≈ 25 µg/mL) | 75.5 (≈ 25 µg/mL) | 37.7 (≈ 12.5 µg/mL) | 151 (≈ 50 µg/mL) | 30.2 |  |  |  |  |
| O=C(CC[N+](=O)[O-])N1CCN(Cc2ccccc2)CC1 | > 180 | > 180 | 90.1 (≈ 25 µg/mL) | > 180 |  |  |  |  |  |
| CCn1cc(C(=O)O)c(=O)c2cc(F)c(N3CCN(C(=O)CC[N+](=O)[O-])CC3)cc21 | 7.44 (≈ 3.13 µg/mL) | 0.95 (≈ 0.399 µg/mL) | 0.47 (≈ 0.198 µg/mL) | 1.85 (≈ 0.778 µg/mL) | 0.2 | > 149 |  |  |  |
| O=C(O)c1cn(C2CC2)c2cc(N3CCN(C(=O)CC[N+](=O)[O-])CC3)c(F)cc2c1=O | 0.09 (≈ 0.0389 µg/mL) | 0.09 (≈ 0.0389 µg/mL) | 0.09 (≈ 0.0389 µg/mL) | 1.8 (≈ 0.778 µg/mL) | 0.12 | > 145 |  |  |  |
| CCn1cc(C(=O)O)c(=O)c2cc(F)c(N3CCN(C(=O)CC[N+](=O)[O-])CC3C)c(F)c21 (configuration not stated) | 6.91 (≈ 3.13 µg/mL) | 1.72 (≈ 0.778 µg/mL) | 1.72 (≈ 0.778 µg/mL) | 3.44 (≈ 1.56 µg/mL) | 1.46 | > 138 |  |  |  |
| COc1c(N2C(C)CN(C(=O)CC[N+](=O)[O-])CC2C)c(F)cc2c(=O)c(C(=O)O)cn(C3CC3)c12 (configuration not stated) | 0.08 (≈ 0.0392 µg/mL) | 0.08 (≈ 0.0392 µg/mL) | 0.04 (≈ 0.0196 µg/mL) | 0.16 (≈ 0.0785 µg/mL) | 0.1 | > 127 | 4.5 | 3185 | 4 |
| O=C(O)CC[N+](=O)[O-] | > 420 | > 420 | > 420 | > 420 | 116 |  |  |  |  |
| O=C(O)c1cn(C2CC2)c2cc(N3CCNCC3)c(F)cc2c1=O [CIPROFLOXACIN] |  | 2.35 (≈ 0.779 µg/mL) |  |  |  |  |  |  |  |
| NNC(=O)c1ccncc1 [ISONIAZID] | 45.6 (≈ 6.25 µg/mL) | > 365 | > 365 | 0.72 (≈ 0.0987 µg/mL) |  | > 456 |  |  |  |
